Measured values taken from PMC3567257 (Biochemistry, 2012).
Numbering of substitutions follows the chain as printed. Counter-ions that a name gives are not always drawn. Like-named read-outs stand apart in the source and are kept apart here.

Columns and labels:
[1] = biological target: T1, JARID1A PHD3 (Homo sapiens, UniProt P29375); test: HaloTag assay for histone peptide binding; conditions: for effect on JARID1A PHD3 binding to H3K4me3 peptide in HaloTag assay: compound 0–200 μM
T1 sequence (P29375 1601-1660): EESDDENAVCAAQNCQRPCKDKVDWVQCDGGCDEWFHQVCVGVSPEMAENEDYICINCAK
In short: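 (HQ)5-HaloTag-JARID1A PHD3 (40 μM as added) is captured on HaloTag-ligand plates for 2 h with shaking, then washed with HBST. […] Detection uses streptavidin-HRP (1:2,000, 20 min), six washes and chemiluminescence. Diluent is StabilCoat with 0.5 mM TCEP, at ambient temperature. IC50 is fitted from relative binding versus log[inhibitor].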

[2] = biological target: T2, GST-JARID1A PHD3 (Homo sapiens, UniProt P29375); test: Fluorescence polarization binding assay; conditions: for loss of polarization (loss of peptide binding): up to 200 μM
T2 sequence (P29375 1601-1660): T1 sequence (P29375 1601-1660)

[3] = biological target: T3, RAG2 PHD (Mus musculus, UniProt P21784); test: HaloTag assay counterscreen; type: binding; conditions: 0, 50, 100, 200 μM
T3 sequence (P21784 414-487): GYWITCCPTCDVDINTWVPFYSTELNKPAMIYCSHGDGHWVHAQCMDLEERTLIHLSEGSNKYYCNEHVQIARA

[4] = biological target: T1, JARID1A PHD3; test: Affinity pull down with TMR-labeled HaloTag-JARID1A PHD3; type: binding; conditions: for inhibition of JARID1A PHD3 in affinity pull down: compound 0–500 μM
In short: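 Streptavidin-agarose beads are loaded with biotinylated histone peptide (about 300 pmol per 6.6 μL bed volume) in 1% BSA-HBST for 30 min. HaloTag-JARID1A PHD3 is prelabeled with TMR ligand (10 μM each, 15 min, dark) and used at 100 nM final with beads. Compound is 0–500 μM at 5% DMSO, 45 min ambient, dark. After three HBST washes, beads are boiled in SDS buffer, run on 12% SDS-PAGE and scanned for TAMRA fluorescence.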

[5] = biological target: T4, BHC80 PHD (Homo sapiens, UniProt Q96BD5); test: Fluorescence polarization counterscreen; type: binding; conditions: H3K4-unmodified probe; NM: Not measurable within solubility limit of compound
T4 sequence (Q96BD5 486-543): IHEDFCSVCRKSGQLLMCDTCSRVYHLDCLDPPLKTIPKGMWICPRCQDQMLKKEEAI
In short: (§1)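 Test compound titrated into GST-reader fusion at its 90% fraction-bound concentration plus 3 nM fluorescein-labeled H3(1–14) probe. Protein: AIRE PHD1 4 μM and BHC80 PHD 60 μM (K4-unmodified probe); JMJD2A DTD 4 μM and RAG2 PHD 25 μM (K4me3 probe). Buffer was 30 mM HEPES, 150 mM NaCl, pH 7.4, 0.01% Triton X-100. Triplicates read by polarization. IC50 fitted from fraction bound versus log[inhibitor].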

[6] = biological target: T5, AIRE PHD1 (Homo sapiens, UniProt O43918); test: Fluorescence polarization counterscreen; type: binding; conditions: H3K4-unmodified probe; NM: Not measurable within solubility limit of compound
T5 sequence (O43918 293-354): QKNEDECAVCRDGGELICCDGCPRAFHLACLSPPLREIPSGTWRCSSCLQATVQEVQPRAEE
In short: as §1

[7] = biological target: T6, JMJD2A DTD (Homo sapiens, UniProt O75164); test: Fluorescence polarization counterscreen; type: binding
T6 sequence (O75164 895-1011): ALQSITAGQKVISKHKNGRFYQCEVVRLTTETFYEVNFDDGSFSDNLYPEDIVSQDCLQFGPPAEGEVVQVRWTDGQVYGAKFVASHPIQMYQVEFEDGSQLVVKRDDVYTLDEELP
In short: as §1

[8] = system: JARID1A PHD3 D1629 mutants; test: Dose ratio; type: binding; conditions: di-N-desethylamiodarone 0, 20, 40, 80 μM; tegaserod maleate 0, 80, 160, 320 μM
In short: (§2)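 Fluorescence polarization Schild analysis. Increasing GST-JARID1A PHD3 (wild type or mutant) is titrated against a fixed inhibitor concentration plus 3 nM H3(1–14)K4me3K14fluo probe. The EC50 is determined at each inhibitor level. The dose ratio is the fold change in EC50 with inhibitor relative to EC50 without inhibitor.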

[9] = biological target: T6, JMJD2A DTD; test: HaloTag assay counterscreen; type: binding; conditions: 0, 50, 100, 200 μM
[10] = biological target: T4, BHC80 PHD; test: HaloTag assay counterscreen; type: binding; conditions: 0, 50, 100, 200 μM
[11] = biological target: T1, JARID1A PHD3; test: Zinc ejection study; type: biochemical; conditions: for zinc release from JARID1A PHD3 (PAR assay): increasing concentrations
In short: (§3)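 His6-JARID1A PHD3 or (HQ)5-HaloTag reader-domain fusion at 5 μM was treated with increasing test compound concentrations in 10 mM PAR, 30 mM HEPES, 150 mM NaCl, pH 7.4, 5% v/v DMSO. Triplicates were shaken 10 min. A boiled DMSO-only sample served as the destabilization-induced zinc release reference. Zinc release was read as absorbance at 500 nm, with DMSO-only values subtracted.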

[12] = biological target: T5, AIRE PHD1; test: HaloTag assay counterscreen; type: binding; conditions: 0, 50, 100, 200 μM
[13] = biological target: T7, wild-type (WT) JARID1A PHD3 (Homo sapiens, UniProt P29375); test: Dose ratio; type: binding; conditions: di-N-desethylamiodarone 0, 20, 40, 80 μM; tegaserod maleate 0, 80, 160, 320 μM
T7 sequence (P29375 1601-1660): T1 sequence (P29375 1601-1660)

[14] = system: JARID1A PHD3 D1624 mutants; test: Dose ratio; type: binding; conditions: di-N-desethylamiodarone 0, 20, 40, 80 μM; tegaserod maleate 0, 80, 160, 320 μM
In short: as §2

[15] = biological target: T3, RAG2 PHD; test: Fluorescence polarization counterscreen; type: binding; conditions: NM: Not measurable within solubility limit of compound
In short: as §1

[16] = biological target: T8, JARID1A PHD3 D1629N (Homo sapiens, UniProt P29375, D1629N); type: binding; conditions: D1629 mutation, independent of substitution
T8 sequence (P29375 1601-1660 D1629N): T1 sequence (P29375 1601-1660) with D29N

[17] = biological target: T9, JARID1A PHD3 D1629A (Homo sapiens, UniProt P29375, D1629A); type: binding; conditions: D1629 mutation, independent of substitution
T9 sequence (P29375 1601-1660 D1629A): T1 sequence (P29375 1601-1660) with D29A

[18] = biological target: T10, JMJD2A double tudor domain (Homo sapiens, UniProt O75164); test: Zinc ejection study; type: biochemical
T10 sequence (O75164 895-1011): T6 sequence (O75164 895-1011)
In short: as §3

[19] = biological target: T4, BHC80 PHD; test: Zinc ejection study; type: biochemical; conditions: compared with JARID1A PHD3
In short: as §3

[20] = biological target: T5, AIRE PHD1; test: Zinc ejection study; type: biochemical; conditions: compared with JARID1A PHD3
In short: as §3

CCc1oc2ccccc2c1C(=O)c1cc(Br)c(O)c(Br)c1 [benzbromarone]
effect on JARID1A PHD3 binding to H3K4me3 peptide in HaloTag assay [1]: but not benzbromarone, inhibited JARID1A PHD3

c1ccc2c(c1)Nc1ccccc1S2 [phenothiazine]
effect on JARID1A PHD3 binding to H3K4me3 peptide in HaloTag assay [1]: significantly reduced signal | loss of polarization (loss of peptide binding) [2]: did not cause a significant loss in polarization

O=C(O)/C=C\C(=O)O [maleate]
effect on JARID1A PHD3 binding to H3K4me3 peptide in HaloTag assay [1]: not maleate

[H]/N=C(/NCCCCC)N/N=C/c1c[nH]c2ccc(OC)cc12 [tegaserod, Tegaserod maleate]
loss of peptide binding, RAG2 PHD, HaloTag assay [3]: Modest reductions in binding | inhibition of JARID1A PHD3 in affinity pull down [4]: inhibited JARID1A PHD3 | IC50 towards BHC80 PHD, fluorescence polarization assay [5]: exceeded the solubility limits | IC50 towards AIRE PHD1, fluorescence polarization assay [6]: exceeded the solubility limits | effect on JARID1A PHD3 binding to H3K4me3 peptide in HaloTag assay [1]: significantly reduced signal | IC50 [7]: 95 ± 9.8 µM | shift of EC50 / dose ratio with increasing fixed inhibitor [8]: dose ratios that remained near one | loss of peptide binding, JMJD2A DTD, HaloTag assay [9]: Modest reductions in binding | loss of peptide binding, BHC80 PHD, HaloTag assay [10]: Modest reductions in binding | IC50 [2]: 74 ± 16 µM | zinc release from JARID1A PHD3 (PAR assay) [11]: not causing zinc release | loss of peptide binding, AIRE PHD1, HaloTag assay [12]: Modest reductions in binding | shift of EC50 / dose ratio with increasing fixed inhibitor [13]: increase in EC50 values | shift of EC50 / dose ratio with increasing fixed inhibitor [14]: dose ratios were less pronounced than for WT JARID1A PHD3 | IC50 towards RAG2 PHD, fluorescence polarization assay [15]: exceeded the solubility limits

CSS(C)(=O)=O [MMTS, methyl methanethiosulfonate]
EC50 ([11]; read-out: concentration for half-maximal zinc loss (PAR assay), 5 μM His6-JARID1A PHD3): 33 µM

CCCCc1oc2ccccc2c1C(=O)c1cc(I)c(OCCNCC)c(I)c1 [Desethylamiodarone, desethylamiodarone]
inhibition of JARID1A PHD3 in fluorescence polarization assay ([2]; within the concentration range tested): Neither dimethyl-AMI analog nor desethyl-AMI significantly inhibited

CCCCc1oc2ccccc2c1C(=O)c1cc(I)c(OCCN)c(I)c1 [Di-N-desethylamiodarone, di-N-desethylamiodarone]
shift of EC50 / dose ratio with increasing fixed inhibitor [8]: dose ratios that remained near one | shift of EC50 / dose ratio with increasing fixed inhibitor [13]: increase in EC50 values | shift of EC50 / dose ratio with increasing fixed inhibitor [14]: dose ratios were less pronounced than for WT JARID1A PHD3

H3K4me3 peptide: histone H3 peptide trimethylated at lysine 4; unlabeled competitor or fluorescein-labeled H3(1–14) probe
IC50 ([4]; read-out: experimental IC50, peptide competition in affinity pull down): 13.6 ± 4.5 µM | defect in affinity relative to wild-type [16]: greater than 10 fold | defect in affinity relative to wild-type [17]: greater than 10 fold

CCN(CC)C(=S)SSC(=S)N(CC)CC [disulfiram, tetraethylthiuram disulfide]
loss of peptide binding, RAG2 PHD, HaloTag assay [3]: Significant (by p-value) loss of peptide binding | zinc release from JMJD2A double tudor domain [18]: No zinc release was observed | susceptibility to zinc ejection, BHC80 PHD [19]: similarly susceptible | inhibition of JARID1A PHD3 in affinity pull down [4]: inhibited JARID1A PHD3 | effect on JARID1A PHD3 binding to H3K4me3 peptide in HaloTag assay [1]: significantly reduced signal | loss of peptide binding, BHC80 PHD, HaloTag assay [10]: Significant (by p-value) loss of peptide binding | loss of polarization (loss of peptide binding) [2]: did not cause a significant loss in polarization | EC50 [11]: 10 µM | loss of peptide binding, AIRE PHD1, HaloTag assay [12]: Significant (by p-value) loss of peptide binding | susceptibility to zinc ejection, AIRE PHD1 [20]: similarly susceptible

unmethylated H3 peptide: histone H3 peptide unmodified at lysine 4 (ARTKQTARKSTEW; E(PEG-biotin) at position 12)
inhibition of JARID1A PHD3 by peptide competition in HaloTag assay ([1]; 25 μM peptide): did not significantly inhibit

CCCCc1oc2ccc(NS(C)(=O)=O)cc2c1C(=O)c1ccc(OCCCN(CCCC)CCCC)cc1 [dronedarone]
effect on JARID1A PHD3 binding to H3K4me3 peptide in HaloTag assay [1]: inhibited JARID1A PHD3

CCCCc1oc2ccccc2c1C(=O)c1cc(I)c(OCCN(CC)CC)c(I)c1 [Amiodarone, amiodarone HCl]
loss of peptide binding, RAG2 PHD, HaloTag assay [3]: significantly affected | effect on JARID1A PHD3 binding to H3K4me3 peptide in HaloTag assay [1]: significantly reduced signal | loss of peptide binding, JMJD2A DTD, HaloTag assay [9]: significantly affected | loss of peptide binding, BHC80 PHD, HaloTag assay [10]: but not AIRE PHD1 or BHC80 PHD | loss of polarization (loss of peptide binding) [2]: did not cause a significant loss in polarization | zinc release from JARID1A PHD3 (PAR assay) [11]: not causing zinc release | loss of peptide binding, AIRE PHD1, HaloTag assay [12]: but not AIRE PHD1 or BHC80 PHD
